According to ChEMBL document CHEMBL1649231, “In vitro activities of panduratin A against clinical Staphylococcus strains” (2009):
≈ marks a conversion by molar mass, not a printed value.

Columns and labels:
Assay type in all cases: functional
[1] = system: Staphylococcus aureus; experiment: Antimicrobial activity against methicillin-resistant Staphylococcus aureus after 24 hrs by broth microdilution method
Method in brief: (§1)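 Clinical isolates came from blood, body fluids, genital secretions, pus or sputum, identified conventionally or by Vitek. MICs were run by CLSI M7-A6 broth microdilution in Mueller-Hinton broth with 5 × 10^5 CFU/ml inoculum. Agents were twofold serially diluted, starting from 10% DMSO. Drug-free and uninoculated controls were included. Plates were incubated aerobically at 37°C for 24 h; MIC is the lowest concentration giving no visible growth.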

[2] = system: Staphylococcus aureus; experiment: Antimicrobial activity against methicillin-susceptible Staphylococcus aureus after 24 hrs by broth microdilution method; method in brief: as §1
[3] = system: Staphylococcus simulans; experiment: Antimicrobial activity against methicillin-resistant coagulase-negative Staphylococcus simulans after 24 hrs by broth microdilution method; method in brief: as §1
[4] = system: Staphylococcus haemolyticus; experiment: Bactericidal activity against methicillin-resistant coagulase-negative Staphylococcus haemolyticus after 24 hrs by plate counting method
[5] = system: Staphylococcus haemolyticus; experiment: Antimicrobial activity against methicillin-resistant coagulase-negative Staphylococcus haemolyticus after 24 hrs by broth microdilution method; method in brief: as §1
[6] = system: Staphylococcus epidermidis; experiment: Bactericidal activity against methicillin-resistant coagulase-negative Staphylococcus epidermidis after 24 hrs by plate counting method
[7] = system: Staphylococcus epidermidis; experiment: Antimicrobial activity against methicillin-resistant coagulase-negative Staphylococcus epidermidis after 24 hrs by broth microdilution method; method in brief: as §1
[8] = system: Staphylococcus hominis; experiment: Bactericidal activity against methicillin-resistant coagulase-negative Staphylococcus hominis after 24 hrs by plate counting method
[9] = system: Staphylococcus aureus; experiment: Bactericidal activity against methicillin-susceptible Staphylococcus aureus after 24 hrs by plate counting method
Method in brief: (§2)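 Clinical staphylococcal isolates from patient body fluids, blood, genital secretions, pus or sputum; species by conventional methods or Vitek. Twofold dilutions in Mueller-Hinton broth, inoculum 5 × 10^5 CFU/ml, 37°C aerobic 24 h (CLSI M7-A6 microdilution). About 100 μl from each well without visible growth spread on MHA; 37°C 24 h. MBC = lowest concentration giving no growth on agar.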

[10] = system: Staphylococcus hominis; experiment: Antimicrobial activity against methicillin-resistant coagulase-negative Staphylococcus hominis after 24 hrs by broth microdilution method; method in brief: as §1
[11] = system: Staphylococcus aureus; experiment: Bactericidal activity against methicillin-resistant Staphylococcus aureus after 24 hrs by plate counting method; conditions: Staphylococcus aureus, 24 h
[12] = system: Staphylococcus simulans; experiment: Bactericidal activity against methicillin-resistant coagulase-negative Staphylococcus simulans after 24 hrs by plate counting method; method in brief: as §2
[13] = system: Mammaliicoccus sciuri; experiment: Antimicrobial activity against methicillin-resistant coagulase-negative Staphylococcus sciuri after 24 hrs by broth microdilution method; method in brief: as §1
[14] = system: Mammaliicoccus sciuri; experiment: Bactericidal activity against methicillin-resistant coagulase-negative Staphylococcus sciuri after 24 hrs by plate counting method; method in brief: as §2
[15] = system: Staphylococcus hominis; experiment: Antimicrobial activity against methicillin-susceptible coagulase-negative Staphylococcus hominis after 24 hrs by broth microdilution method; method in brief: as §1
[16] = system: Staphylococcus hominis; experiment: Bactericidal activity against methicillin-susceptible coagulase-negative Staphylococcus hominis after 24 hrs by plate counting method; method in brief: as §2
[17] = system: Staphylococcus epidermidis; experiment: Antimicrobial activity against methicillin-susceptible coagulase-negative Staphylococcus epidermidis after 24 hrs by broth microdilution method; method in brief: as §1
[18] = system: Staphylococcus epidermidis; experiment: Bactericidal activity against methicillin-susceptible coagulase-negative Staphylococcus epidermidis after 24 hrs by plate counting method; method in brief: as §2
[19] = system: Staphylococcus haemolyticus; experiment: Antimicrobial activity against methicillin-susceptible coagulase-negative Staphylococcus haemolyticus after 24 hrs by broth microdilution method; method in brief: as §1
[20] = system: Staphylococcus haemolyticus; experiment: Bactericidal activity against methicillin-susceptible coagulase-negative Staphylococcus haemolyticus after 24 hrs by plate counting method; method in brief: as §2
[21] = system: Staphylococcus simulans; experiment: Antimicrobial activity against methicillin-susceptible coagulase-negative Staphylococcus simulans after 24 hrs by broth microdilution method; method in brief: as §1
[22] = system: Staphylococcus simulans; experiment: Bactericidal activity against methicillin-susceptible coagulase-negative Staphylococcus simulans after 24 hrs by plate counting method; method in brief: as §2
[23] = system: Mammaliicoccus sciuri; experiment: Antimicrobial activity against methicillin-susceptible coagulase-negative Staphylococcus sciuri after 24 hrs by broth microdilution method; method in brief: as §1
[24] = system: Mammaliicoccus sciuri; experiment: Bactericidal activity against methicillin-susceptible coagulase-negative Staphylococcus sciuri after 24 hrs by plate counting method; method in brief: as §2
[25] = system: Porphyromonas gingivalis; experiment: Antimicrobial activity against Porphyromonas gingivalis
[26] = system: Streptococcus mutans; experiment: Antimicrobial activity against Streptococcus mutans
[27] = system: Hoylesella loescheii; experiment: Antimicrobial activity against Prevotella loescheii
[28] = system: Prevotella intermedia; experiment: Antimicrobial activity against Prevotella intermedia
[29] = system: Cutibacterium acnes; experiment: Antimicrobial activity against Propionibacterium acnes
[30] = system: Porphyromonas gingivalis; experiment: Bactericidal activity against Porphyromonas gingivalis
[31] = system: Streptococcus mutans; experiment: Bactericidal activity against Streptococcus mutans
[32] = system: Hoylesella loescheii; experiment: Bactericidal activity against Prevotella loescheii
[33] = system: Prevotella intermedia; experiment: Bactericidal activity against Prevotella intermedia
[34] = system: Cutibacterium acnes; experiment: Bactericidal activity against Propionibacterium acnes
[35] = Staphylococcus haemolyticus, 24 h
[36] = Staphylococcus epidermidis, 24 h

`COc1cc(O)c(C(=O)[C@@H]2[C@H](CC=C(C)C)C(C)=CC[C@H]2c2ccccc2)c(O)c1` [PANDURATIN A] was tested. Which MIC [1] did it give?
The MIC was 0.5 µg/mL (≈ 1.23 µM).

What about the MIC50 [1] of the same molecule?
The MIC50 was 0.5 µg/mL (≈ 1.23 µM).

And the MIC90 [1]?
The MIC90 was 1 µg/mL (≈ 2.46 µM).

And the MIC [2]?
The MIC was 0.5 µg/mL (≈ 1.23 µM).

And the MIC50 [2]?
The MIC50 was 0.5 µg/mL (≈ 1.23 µM).

What about the MIC90 [2] of the same molecule?
Its MIC90 is 1 µg/mL (≈ 2.46 µM).

What about the MIC50 [3] of the same molecule?
Its MIC50 is 0.25 µg/mL (≈ 0.615 µM).

And the MIC90 [3]?
Its MIC90 is 1 µg/mL (≈ 2.46 µM).

And the MBC50 [4]?
Its MBC50 is 2 µg/mL (≈ 4.92 µM).

And the MBC [4, 35]?
The MBC was 1 µg/mL (≈ 2.46 µM).

What about the MIC50 [5] of the same molecule?
Its MIC50 is 0.25 µg/mL (≈ 0.615 µM).

And the MIC90 [5]?
Its MIC90 is 1 µg/mL (≈ 2.46 µM).

And the MBC50 [6]?
Its MBC50 is 2 µg/mL (≈ 4.92 µM).

What about the MBC [6, 36] of the same molecule?
Its MBC is 1 µg/mL (≈ 2.46 µM).

What about the MIC50 [7] of the same molecule?
Its MIC50 is 0.25 µg/mL (≈ 0.615 µM).

What about the MIC90 [7] of the same molecule?
Its MIC90 is 1 µg/mL (≈ 2.46 µM).

And the MBC50 [8]?
The MBC50 was 2 µg/mL (≈ 4.92 µM).

And the MBC ([8]; Staphylococcus hominis, 24 h)?
The MBC was 1 µg/mL (≈ 2.46 µM).

And the MBC50 [9]?
The MBC50 was 2 µg/mL (≈ 4.92 µM).

And the MBC90 [9]?
Its MBC90 is 4 µg/mL (≈ 9.84 µM).

What about the MBC ([9]; Staphylococcus aureus, 24 h) of the same molecule?
Its MBC is 1 µg/mL (≈ 2.46 µM).

What about the MIC50 [10] of the same molecule?
The MIC50 was 0.25 µg/mL (≈ 0.615 µM).

And the MIC90 [10]?
The MIC90 was 1 µg/mL (≈ 2.46 µM).

What about the MBC [11] of the same molecule?
Its MBC is 2 µg/mL (≈ 4.92 µM).

And the MBC50 [12]?
Its MBC50 is 2 µg/mL (≈ 4.92 µM).

And the MBC ([12]; Staphylococcus simulans, 24 h)?
Its MBC is 1 µg/mL (≈ 2.46 µM).

And the MIC50 [13]?
The MIC50 was 0.25 µg/mL (≈ 0.615 µM).

What about the MIC90 [13] of the same molecule?
The MIC90 was 1 µg/mL (≈ 2.46 µM).

What about the MBC50 [14] of the same molecule?
The MBC50 was 2 µg/mL (≈ 4.92 µM).

And the MBC ([14]; Mammaliicoccus sciuri, 24 h)?
The MBC was 1 µg/mL (≈ 2.46 µM).

And the MIC50 [15]?
Its MIC50 is 0.5 µg/mL (≈ 1.23 µM).

What about the MIC90 [15] of the same molecule?
Its MIC90 is 1 µg/mL (≈ 2.46 µM).

And the MBC50 [16]?
Its MBC50 is 1 µg/mL (≈ 2.46 µM).

And the MBC90 [16]?
Its MBC90 is 4 µg/mL (≈ 9.84 µM).

What about the MBC ([16]; Staphylococcus hominis, 24 h) of the same molecule?
The MBC was 0.125 µg/mL (≈ 0.307 µM).

And the MIC50 [17]?
Its MIC50 is 0.5 µg/mL (≈ 1.23 µM).

And the MIC90 [17]?
The MIC90 was 1 µg/mL (≈ 2.46 µM).

What about the MBC50 [18] of the same molecule?
Its MBC50 is 1 µg/mL (≈ 2.46 µM).

And the MBC90 [18]?
The MBC90 was 4 µg/mL (≈ 9.84 µM).

And the MBC [18, 36]?
Its MBC is 0.125 µg/mL (≈ 0.307 µM).

What about the MIC50 [19] of the same molecule?
Its MIC50 is 0.5 µg/mL (≈ 1.23 µM).

And the MIC90 [19]?
The MIC90 was 1 µg/mL (≈ 2.46 µM).

What about the MBC50 [20] of the same molecule?
The MBC50 was 1 µg/mL (≈ 2.46 µM).

What about the MBC90 [20] of the same molecule?
Its MBC90 is 4 µg/mL (≈ 9.84 µM).

What about the MBC [20, 35] of the same molecule?
Its MBC is 0.125 µg/mL (≈ 0.307 µM).

And the MIC50 [21]?
The MIC50 was 0.5 µg/mL (≈ 1.23 µM).

And the MIC90 [21]?
The MIC90 was 1 µg/mL (≈ 2.46 µM).

And the MBC50 [22]?
The MBC50 was 1 µg/mL (≈ 2.46 µM).

And the MBC90 [22]?
Its MBC90 is 4 µg/mL (≈ 9.84 µM).

What about the MBC ([22]; Staphylococcus simulans, 24 h) of the same molecule?
The MBC was 0.125 µg/mL (≈ 0.307 µM).

And the MIC50 [23]?
Its MIC50 is 0.5 µg/mL (≈ 1.23 µM).

And the MIC90 [23]?
Its MIC90 is 1 µg/mL (≈ 2.46 µM).

What about the MBC50 [24] of the same molecule?
The MBC50 was 1 µg/mL (≈ 2.46 µM).

And the MBC90 [24]?
Its MBC90 is 4 µg/mL (≈ 9.84 µM).

And the MBC ([24]; Mammaliicoccus sciuri, 24 h)?
Its MBC is 0.125 µg/mL (≈ 0.307 µM).

What about the MIC [25] of the same molecule?
Its MIC is 4 µg/mL (≈ 9.84 µM).

What about the MIC [26] of the same molecule?
Its MIC is 4 µg/mL (≈ 9.84 µM).

What about the MIC [27] of the same molecule?
Its MIC is 4 µg/mL (≈ 9.84 µM).

What about the MIC [28] of the same molecule?
Its MIC is 2 µg/mL (≈ 4.92 µM).

What about the MIC [29] of the same molecule?
Its MIC is 2 µg/mL (≈ 4.92 µM).

And the MBC [30]?
Its MBC is 8 µg/mL (≈ 19.7 µM).

What about the MBC [31] of the same molecule?
The MBC was 8 µg/mL (≈ 19.7 µM).

And the MBC [32]?
Its MBC is 8 µg/mL (≈ 19.7 µM).

What about the MBC [33] of the same molecule?
The MBC was 4 µg/mL (≈ 9.84 µM).

What about the MBC [34] of the same molecule?
Its MBC is 4 µg/mL (≈ 9.84 µM).
